Biological target: T1, Beta-lactamase OXA-9 (Klebsiella aerogenes) (UniProt P0A3M4)
T1 sequence (whole entry): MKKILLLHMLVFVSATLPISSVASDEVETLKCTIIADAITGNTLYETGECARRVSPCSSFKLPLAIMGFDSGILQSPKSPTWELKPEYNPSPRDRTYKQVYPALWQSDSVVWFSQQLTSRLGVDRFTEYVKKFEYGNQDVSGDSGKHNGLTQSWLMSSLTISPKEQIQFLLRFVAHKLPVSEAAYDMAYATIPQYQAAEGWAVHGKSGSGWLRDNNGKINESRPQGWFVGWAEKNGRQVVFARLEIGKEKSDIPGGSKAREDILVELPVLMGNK
Assay: Inhibition of beta-lactamase of Enterobacter aerogenes relative to oxacillin sulfoxide(=1)
Summary of the method: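 Partially purified Enterobacter aerogenes β-lactamase at constant concentration in pH 8.5 phosphate buffer, 25 °C, hydrolysing cephalothin (2.6 × 10^-4 M). Inhibitors tested at 3.4 × 10^-7 to 8.5 × 10^-5 M. Initial hydrolysis rates with (v_i) and without (v) inhibitor followed by absorbance at 260 nm and estimated graphically. Ratio v/v_i expressed relative to a reference compound.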

`Cc1onc(-c2c(F)cccc2Cl)c1C(=O)N[C@@H]1C(=O)N2[C@@H]1SC(C)(C)[C@@H]2C(=O)O` and `Cc1onc(-c2c(Cl)cccc2Cl)c1C(=O)N[C@@H]1C(=O)N2[C@@H]1SC(C)(C)[C@@H]2C(=O)O` are the same in Relative inhibition: 5000 for the first, 5000 for the second.

Compared with `COC(=O)[C@@H]1N2C(=O)[C@@H](NC(=O)c3c(-c4ccccc4)noc3C)[C@H]2SC1(C)C`, `Cc1onc(-c2ccccc2)c1C(=O)N[C@@H]1C(=O)N2[C@@H]1SC(C)(C)[C@@H]2C(=O)O` is higher in Relative inhibition: 120 for the first, 5000 for the second.

Compared with `COC(=O)[C@@H]1N2C(=O)[C@@H](NC(=O)c3c(-c4ccccc4Cl)noc3C)[C@H]2SC1(C)C`, `Cc1onc(-c2ccccc2Cl)c1C(=O)N[C@@H]1C(=O)N2[C@@H]1SC(C)(C)[C@@H]2C(=O)O` is higher in Relative inhibition: 270 for the first, 5000 for the second.

First: COC(=O)[C@@H]1N2C(=O)[C@@H](NC(=O)c3c(-c4c(Cl)cccc4Cl)noc3C)[C@H]2SC1(C)C
Second: COC(=O)[C@@H]1N2C(=O)[C@@H](NC(=O)c3c(OC)cccc3OC)[C@H]2SC1(C)C
The Relative inhibition of the first is higher: 1500 for the first, 2 for the second.

First: Cc1onc(-c2ccccc2)c1C(=O)N[C@@H]1C(=O)N2[C@@H]1[S+]([O-])C(C)(C)[C@@H]2C(=O)O (stereo partly specified)
Second: Cc1onc(-c2ccccc2Cl)c1C(=O)N[C@@H]1C(=O)N2[C@@H]1[S+]([O-])C(C)(C)[C@@H]2C(=O)O (stereo partly specified)
The Relative inhibition of the first is lower: 1 for the first, 370 for the second.

In the case of `COc1cccc(OC)c1C(=O)N[C@@H]1C(=O)N2[C@@H]1SC(C)(C)[C@@H]2C(=O)O`, the Relative inhibition was 50.

Reference: ChEMBL document CHEMBL1121568, “A multifaceted approach to the study of the side-chain conformation in beta-lactamase-resistant penicillins” (J Med Chem, 1980)
